# Reference: the array DNA melting data of Ke et al. (doi:10.1101/2024.01.08.574731)
# How the values were obtained:
# [1] = folding enthalpy; higher = less favourable; fluorescence melt of hairpins on a sequencing array, two-state fit; details: sodium 0.088 M
# How it was run: (§1)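 Folding enthalpy and melting temperature were estimated with bootstrapped two-state fits and combined across four replicates by inverse-variance weighting, with fitted temperatures raised by 9.35 °C to match UV melts. The data were Cy3 fluorescence of library hairpins, with annealed Cy3 and quencher oligos, on a sequenced MiSeq flow cell in 50 mM Na-HEPES pH 8.0, 25 mM NaCl, imaged in 2.5 °C steps up to 60 °C and normalised to pre-quench Cy3 and control constructs.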
# [2] = melting temperature; fluorescence melt of hairpins on a sequencing array, two-state fit, raised by 9.35 °C to match UV melts; details: sodium 0.088 M
# How it was run: as §1
sequence,measurement,setting,value
GTATACGAAAGTATAC ((((((....)))))),folding enthalpy,[1],-28.4 kcal/mol
same,Tm,[2],54.2 °C
GCCAGACCGAAAGGTGGC (((..(((....)))))),folding enthalpy,[1],-42.4 kcal/mol
same,Tm,[2],53.7 °C
GAGAGCGAAAGCTGTCTC ((((((....)))..))),folding enthalpy,[1],-20.3 kcal/mol
same,Tm,[2],51.1 °C
GGGTTCGAAAGAAGACCC ((((((....)))..))),folding enthalpy,[1],-21.2 kcal/mol
same,Tm,[2],41.8 °C
GATCCCGCTGGGGATC ((((((....)))))),folding enthalpy,[1],-36.9 kcal/mol
same,Tm,[2],60.8 °C
AGTAGCTGAAAAGTTACT ((((.((....)).)))),folding enthalpy,[1],-20.2 kcal/mol
same,Tm,[2],36 °C
GTGAACGGAAACGTTCGC (.(((((....))))).),folding enthalpy,[1],-28.9 kcal/mol
same,Tm,[2],56.9 °C
GCTGGGGGAAACCTCGGC ((.(.((....)).).)),folding enthalpy,[1],-28.9 kcal/mol
same,Tm,[2],44.4 °C
GTATTAGCGAAAGCTTAC (((..(((....)))))),folding enthalpy,[1],-12.8 kcal/mol
same,Tm,[2],25.5 °C
GTGCCCGGAAACAGGCAC (((((.(....).))))),folding enthalpy,[1],-40.4 kcal/mol
same,Tm,[2],54.9 °C
GATCATTTATATGATC ((((((....)))))),folding enthalpy,[1],-35.6 kcal/mol
same,Tm,[2],48.4 °C
GCTGGGCGAAAGCAGAGC (((..((....))..))),folding enthalpy,[1],-19.8 kcal/mol
same,Tm,[2],49.5 °C
GGCCCGCGAAAGCGCGCC (((.(((....))).))),folding enthalpy,[1],-26.5 kcal/mol
same,Tm,[2],64.4 °C
GGAGCGGGAAACCGCCCC ((.((((....)))).)),folding enthalpy,[1],-16.3 kcal/mol
same,Tm,[2],56.7 °C
GGTCACGAAAGTGAACC ((((((....))).))),folding enthalpy,[1],-27.2 kcal/mol
same,Tm,[2],55.6 °C
GATCATCATCATGATC ((((((....)))))),folding enthalpy,[1],-34.8 kcal/mol
same,Tm,[2],45 °C
GATCGTGCTAACGATC ((((((....)))))),folding enthalpy,[1],-37.7 kcal/mol
same,Tm,[2],66.3 °C
GCATACGGAAACGTACGC ((.((((....)))).)),folding enthalpy,[1],-31.4 kcal/mol
same,Tm,[2],44.2 °C
GCAGCTGGAAACAGCTAC (.(((((....))))).),folding enthalpy,[1],-14 kcal/mol
same,Tm,[2],42.1 °C
GGTATTCGAAAGAAACC (((.(((....)))))),folding enthalpy,[1],-16.9 kcal/mol
same,Tm,[2],31.7 °C
GTCAAACGAAAGTTGGAC (((.(((....))).))),folding enthalpy,[1],-24.8 kcal/mol
same,Tm,[2],49.9 °C
GCGTACTCACGC ((((....)))),folding enthalpy,[1],-19.5 kcal/mol
same,Tm,[2],52.3 °C
GCATGGCGAAAGCTTTGC (((..((....))..))),folding enthalpy,[1],-21.4 kcal/mol
same,Tm,[2],46.7 °C
ATTTGGAAACAAAT (((((....))))),folding enthalpy,[1],-12.8 kcal/mol
same,Tm,[2],34.4 °C
GCTCTGCGAAAGCCGAGC ((((.((....)).)))),folding enthalpy,[1],-25.2 kcal/mol
same,Tm,[2],60.1 °C
GTTTGAGGAAACTCAGAC ((.((((....)))).)),folding enthalpy,[1],-23.4 kcal/mol
same,Tm,[2],39 °C
GTACCCCGAAAGGGCTAC (((.(((....))).))),folding enthalpy,[1],-14 kcal/mol
same,Tm,[2],35.7 °C
GATCGGGTACCGATC ((((((...)))))),folding enthalpy,[1],-44.7 kcal/mol
same,Tm,[2],67.5 °C
GAACCCGAAAGGGGTTTC ((((((....)))..))),folding enthalpy,[1],-11.6 kcal/mol
same,Tm,[2],46.9 °C
GAGTCCGAAAGGATTCTC ((((((....)))..))),folding enthalpy,[1],-24.4 kcal/mol
same,Tm,[2],50.6 °C
GAAAGCGGAAACGCCTTC (((.(((....))).))),folding enthalpy,[1],-18.4 kcal/mol
same,Tm,[2],34.1 °C
GGGCTCGAAAGAGCGCCC ((((((....)))..))),folding enthalpy,[1],-10.7 kcal/mol
same,Tm,[2],56.6 °C
GATCTGTTACCAGATC ((((((....)))))),folding enthalpy,[1],-42.4 kcal/mol
same,Tm,[2],50.5 °C
GGTACACGAAAGTGACC (((.(((....)))))),folding enthalpy,[1],-18.4 kcal/mol
same,Tm,[2],46.4 °C
GCGTTGCGAAAGCGAAGC ((.(.((....)).).)),folding enthalpy,[1],-20.4 kcal/mol
same,Tm,[2],54 °C
GTGTAAACGAAAGTTCAC (((..(((....)))))),folding enthalpy,[1],-18 kcal/mol
same,Tm,[2],33.7 °C
GATCTAAGCATAGATC ((((((....)))))),folding enthalpy,[1],-32.2 kcal/mol
same,Tm,[2],40.3 °C
GTCGCCGAAAGGCTGAC ((((((....))).))),folding enthalpy,[1],-17.8 kcal/mol
same,Tm,[2],57.1 °C
GGCGTCGAAAGACCAGCC ((((((....)))..))),folding enthalpy,[1],-18.6 kcal/mol
same,Tm,[2],50.9 °C
GCGGTATGCCGC ((((....)))),folding enthalpy,[1],-33.6 kcal/mol
same,Tm,[2],63 °C
GCCCCGCGAAAGCGGAGC ((.((((....)))).)),folding enthalpy,[1],-22 kcal/mol
same,Tm,[2],68.1 °C
GATCCTTAATAGGATC ((((((....)))))),folding enthalpy,[1],-39.1 kcal/mol
same,Tm,[2],50.1 °C
GGATAACGAAAGTTGTCC (((.(((....))).))),folding enthalpy,[1],-47.7 kcal/mol
same,Tm,[2],52.7 °C
GGGAATCGAAAGATGCCC (((.(((....))).))),folding enthalpy,[1],-44.3 kcal/mol
same,Tm,[2],54.6 °C
CGCGTCGGAAACGAAGCG (((.(((....))).))),folding enthalpy,[1],-34 kcal/mol
same,Tm,[2],56.7 °C
CGGCCTCGGAAACGACCG (((..(((....)))))),folding enthalpy,[1],-18.7 kcal/mol
same,Tm,[2],34.5 °C
GCGTCGCGAAAGCACCGC (((..((....))..))),folding enthalpy,[1],-20.8 kcal/mol
same,Tm,[2],53.9 °C
GCTGCAGGAAACCGCAGC (((((.(....).))))),folding enthalpy,[1],-32.9 kcal/mol
same,Tm,[2],57.8 °C
GATGAGAAATCATC (((((....))))),folding enthalpy,[1],-20.6 kcal/mol
same,Tm,[2],39.8 °C
GCCCAGCGAAAGCATGGC (((..((....))..))),folding enthalpy,[1],-16 kcal/mol
same,Tm,[2],56 °C
GTTGAACGAAAGTTGAAC (((.(((....))).))),folding enthalpy,[1],-25.9 kcal/mol
same,Tm,[2],38.1 °C
GGTTTCGAAAGAAGCACC ((((((....)))..))),folding enthalpy,[1],-16.5 kcal/mol
same,Tm,[2],28.6 °C
GCAACAGAAATGTTGC ((((((....)))))),folding enthalpy,[1],-40.1 kcal/mol
same,Tm,[2],56.6 °C
GATCTGCGCACAGATC ((((((....)))))),folding enthalpy,[1],-38.3 kcal/mol
same,Tm,[2],52.8 °C
GGTTAGCGAAAGCTTACC (((.(((....))).))),folding enthalpy,[1],-23.2 kcal/mol
same,Tm,[2],52 °C
GATCCAATGATGGATC ((((((....)))))),folding enthalpy,[1],-29.3 kcal/mol
same,Tm,[2],47.6 °C
GATCGTATTTACGATC ((((((....)))))),folding enthalpy,[1],-42.5 kcal/mol
same,Tm,[2],57.6 °C
GTGAAAGGAAACTTTTAC ((.((((....)))).)),folding enthalpy,[1],-22.9 kcal/mol
same,Tm,[2],31.3 °C
GATCGAGCACTCGATC ((((((....)))))),folding enthalpy,[1],-42.9 kcal/mol
same,Tm,[2],57.6 °C
GATCGGCTCTCCGATC ((((((....)))))),folding enthalpy,[1],-47.3 kcal/mol
same,Tm,[2],55.4 °C
GTATGTGGAAACATATGC (.((.((....)).)).),folding enthalpy,[1],-24.1 kcal/mol
same,Tm,[2],37.5 °C
GCGGAGCGAAAGCCTCGC (((..((....))..))),folding enthalpy,[1],-13.8 kcal/mol
same,Tm,[2],50.5 °C
GATATTGCGAAAGCAATC (((..(((....)))))),folding enthalpy,[1],-8.38 kcal/mol
same,Tm,[2],35.4 °C
GCAGCGCGAAAGCATTGC (((..((....))..))),folding enthalpy,[1],-14 kcal/mol
same,Tm,[2],40.9 °C
GTACCCTCGAAAGAGTAC (((..(((....)))))),folding enthalpy,[1],-10.6 kcal/mol
same,Tm,[2],25.2 °C
GGGGGCGGAAACGCCTCC ((.((((....)))).)),folding enthalpy,[1],-24.1 kcal/mol
same,Tm,[2],66.7 °C
CACGGGAAACCGTG (((((....))))),folding enthalpy,[1],-30.9 kcal/mol
same,Tm,[2],58.8 °C
GGGCGCACGAAAGTGCCC (((..(((....)))))),folding enthalpy,[1],-12.1 kcal/mol
same,Tm,[2],57 °C
GGCGAGGGAAACCTTGCC (((.(((....))).))),folding enthalpy,[1],-44.4 kcal/mol
same,Tm,[2],58 °C
